Data set [1] deals with BaF3. Description: Antiproliferative activity against mouse BaF3 cells transfected with TEL fused FLT3 D835V mutant assessed as cell growth inhibition incubated for 72 hrs by CCK-8 assay. Format: functional. In outline: (§1)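 Kinase-transformed isogenic BaF3 lines grown in RPMI 1640 with 10% FBS, 2% L-glutamine and pen/strep at 37 °C, 5% CO2. Seeded at 1500-3000 cells/well and treated with a compound concentration series for 72 h. Viability read by CCK8 absorbance at 450 nm.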

Data set [2] concerns MOLM-14. The data set can be described thus: Induction of cell cycle arrest in human MOLM-14 cells harboring FLT3-ITD mutant assessed as accumulation of cells at G0/G1 phase at 0.1 uM incubated for 24 hrs by RNase/PI staining based flow cytometry analysis. Format: functional. Background: In flow cytometry, cells or beads pass a laser one at a time.
Data set [3] has as its target T1, Signal transducer and activator of transcription 5A (Homo sapiens) (UniProt P42229).
T1 sequence (whole entry): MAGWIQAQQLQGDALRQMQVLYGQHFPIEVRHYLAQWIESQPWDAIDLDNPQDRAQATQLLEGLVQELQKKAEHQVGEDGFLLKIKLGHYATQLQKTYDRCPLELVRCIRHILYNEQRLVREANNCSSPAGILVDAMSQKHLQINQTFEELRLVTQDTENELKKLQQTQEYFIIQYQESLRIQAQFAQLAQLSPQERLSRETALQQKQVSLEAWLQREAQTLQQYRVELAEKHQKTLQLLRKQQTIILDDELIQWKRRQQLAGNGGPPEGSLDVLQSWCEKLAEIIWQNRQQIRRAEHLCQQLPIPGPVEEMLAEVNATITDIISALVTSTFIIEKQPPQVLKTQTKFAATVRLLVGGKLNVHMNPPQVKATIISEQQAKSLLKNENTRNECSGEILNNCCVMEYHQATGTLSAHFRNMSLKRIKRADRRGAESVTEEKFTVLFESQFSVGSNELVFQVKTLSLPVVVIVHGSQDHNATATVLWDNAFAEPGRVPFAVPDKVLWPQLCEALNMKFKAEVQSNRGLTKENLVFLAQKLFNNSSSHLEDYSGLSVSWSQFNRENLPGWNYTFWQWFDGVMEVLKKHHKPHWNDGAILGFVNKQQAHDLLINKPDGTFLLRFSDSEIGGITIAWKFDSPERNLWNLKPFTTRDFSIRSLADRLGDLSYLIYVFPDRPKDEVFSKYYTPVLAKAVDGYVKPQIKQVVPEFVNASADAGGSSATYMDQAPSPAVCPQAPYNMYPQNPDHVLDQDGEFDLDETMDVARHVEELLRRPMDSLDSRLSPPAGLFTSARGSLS
Description: Inhibition of STAT5 phosphorylation at Tyr694 residue in human MOLM-14 cells harboring FLT3-ITD mutant incubated for 4 hrs by Western blot analysis. It is filed as cell-based. Particulars: dose 0.01-3 µM. In outline: (§2)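 Cells were exposed to the compound at a series of concentrations for 4 h, and whole-cell lysates were analysed by Western blot. MV4-11 cells were grown in IMDM with 10% FBS. MOLM13 and MOLM14 cells were grown in RPMI 1640 with 10% FBS. All cultures were kept at 37 °C with 5% CO2.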
(In western blotting, separated proteins are transferred to a membrane and probed.)

In data set [4] the test system is MV4-11. Description: Induction of cell cycle arrest in human MV4-11 cells harboring FLT3-ITD mutant assessed as accumulation of cells at G0/G1 phase at 0.1 uM incubated for 24 hrs by RNase/PI staining based flow cytometry analysis. Format: functional.
The subject of data set [5] is MV4-11. The data set can be described thus: Antitumor activity against human MV4-11 cells xenografted in nu/nu mouse assessed as inhibition of tumor growth at 100 mg/kg/day, po administered via gavage for 28 days relative to control. The note with it: MV4-11, 672 h, time 28 day, read-out: TGI. Format: functional. In outline:
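MV4-11 cells implanted in mice. Once tumours reached a mean of about 200 mm3, mice were dosed orally once daily for 28 days with vehicle or 25, 50 or 100 mg/kg/day. Tumour size and body weight tracked relative to starting values; final tumour weight also recorded.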
On the technique in general: A xenograft is tissue or cells of one species grown in another, often human tumour cells in immunodeficient mice.

A short description of data set [6]: Tmax in Sprague-Dawley rat at 1 mg/kg, iv. Format: ADME, organism-based. Particulars: in vivo. In outline: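 Sprague-Dawley rats were dosed either intravenously at 1 mg/kg or by oral gavage at 10 mg/kg. Plasma PK parameters were AUC(0-t), AUC(0-∞), MRT(0-t), T1/2, Tmax, Vz, CLz, Cmax and F%. Values are the mean ± SD of three independent animals.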
The target in data set [7] is Mast/stem cell growth factor receptor Kit (Homo sapiens, UniProt P10721). The data set can be described thus: Inhibition of KIT (unknown origin) preincubated for 60 mins followed by ATP addition and measured after 1 hr by ADP-Glo assay. In outline:
(§3)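 ADP-Glo luminescence assay. Kinase was preincubated with compound for 60 min at room temperature, then ATP/substrate was added and the reaction ran 1 h at 37 °C. ADP-Glo reagent was added for 40 min, then detection reagent for 30 min, and luminescence was read. Enzyme and ATP per target: KIT 20 ng/µL, 50 µM ATP; PDGFRα 2.5 ng/µL, 25 µM ATP; PDGFRβ 1.25 ng/µL, 25 µM ATP. IC50 was taken from the dose-response fit.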

Data set [8] deals with MOLM-14. The data set can be described thus: Antiproliferative activity against human MOLM-14 cells transfected with FLT3-ITD mutant assessed as cell growth inhibition incubated for 72 hrs by CCK-8 assay. It is filed as functional. In outline: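 Cells kept at 37 °C, 5% CO2. MV4-11 grown in IMDM with 10% FBS. MOLM13, MOLM14, U937 and HL-60 grown in RPMI 1640 with 10% FBS. OCI-AML-2 grown in α-MEM with 20% FBS. Seeded at 1500-3000 cells/well and exposed to a concentration series for 72 h. Viability read by CCK8 absorbance at 450 nm.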

A short description of data set [9]: Cytotoxicity against CHO cells assessed as inhibition of cell growth. It is filed as toxicity, cell-based, Cricetulus griseus. The note with it: chinese hamster.
The test system of data set [10] is BaF3. Description: Antiproliferative activity against mouse BaF3 cells transfected with TEL fused PDGFRalpha assessed as cell growth inhibition incubated for 72 hrs by CCK-8 assay. It is filed as functional. In outline: as §1
Data set [11] concerns the target T1, Signal transducer and activator of transcription 5A (Homo sapiens). Description: Inhibition of STAT5 phosphorylation at Tyr694 residue in human MV4-11 cells harboring FLT3-ITD mutant incubated for 4 hrs by Western blot analysis. Format: cell-based. The note with it: dose 0.01-3 µM. In outline:
as §2

In data set [12] the target is Platelet-derived growth factor receptor beta (Homo sapiens, UniProt P09619). The data set can be described thus: Inhibition of PDGFRbeta (unknown origin) preincubated for 60 mins followed by ATP addition and measured after 1 hr by ADP-Glo assay. In outline:
as §3

Data set [13] concerns MOLM-14. The data set can be described thus: Inhibition of AKT phosphorylation at Ser473 residue in human MOLM-14 cells harboring FLT3-ITD mutant incubated for 4 hrs by Western blot analysis. Format: cell-based. The note with it: dose 0.01-3 µM. In outline: as §2
Data set [14] addresses Platelet-derived growth factor receptor alpha (Homo sapiens, UniProt P16234). The data set can be described thus: Inhibition of PDGFRalpha (unknown origin) preincubated for 60 mins followed by ATP addition and measured after 1 hr by ADP-Glo assay. In outline: as §3
Data set [15] concerns MOLM-13. Description: Induction of apoptosis in human MOLM-13 cells harboring FLT3-ITD mutant assessed as increase in cleaved caspase-3 level incubated for 24 hrs by Western blot analysis. Format: functional, cell-based. Particulars: dose 0.1-3 µM.
Data set [16] deals with MOLM-13. Description: Induction of cell cycle arrest in human MOLM-13 cells harboring FLT3-ITD mutant assessed as accumulation of cells at G0/G1 phase at 0.1 uM incubated for 12 hrs by RNase/PI staining based flow cytometry analysis. Format: functional.
Data set [17] concerns MOLM-14. The data set can be described thus: Induction of apoptosis in human MOLM-14 cells harboring FLT3-ITD mutant assessed as increase in cleaved PARP level incubated for 24 hrs by Western blot analysis. Format: functional, cell-based. The note with it: dose 0.1-3 µM.

The source made the active and inactive calls. The calls are words filed in the database; no cut-off is given here. Bounds are passed on as bounds.

Sequence of Platelet-derived growth factor receptor beta (P09619 whole entry): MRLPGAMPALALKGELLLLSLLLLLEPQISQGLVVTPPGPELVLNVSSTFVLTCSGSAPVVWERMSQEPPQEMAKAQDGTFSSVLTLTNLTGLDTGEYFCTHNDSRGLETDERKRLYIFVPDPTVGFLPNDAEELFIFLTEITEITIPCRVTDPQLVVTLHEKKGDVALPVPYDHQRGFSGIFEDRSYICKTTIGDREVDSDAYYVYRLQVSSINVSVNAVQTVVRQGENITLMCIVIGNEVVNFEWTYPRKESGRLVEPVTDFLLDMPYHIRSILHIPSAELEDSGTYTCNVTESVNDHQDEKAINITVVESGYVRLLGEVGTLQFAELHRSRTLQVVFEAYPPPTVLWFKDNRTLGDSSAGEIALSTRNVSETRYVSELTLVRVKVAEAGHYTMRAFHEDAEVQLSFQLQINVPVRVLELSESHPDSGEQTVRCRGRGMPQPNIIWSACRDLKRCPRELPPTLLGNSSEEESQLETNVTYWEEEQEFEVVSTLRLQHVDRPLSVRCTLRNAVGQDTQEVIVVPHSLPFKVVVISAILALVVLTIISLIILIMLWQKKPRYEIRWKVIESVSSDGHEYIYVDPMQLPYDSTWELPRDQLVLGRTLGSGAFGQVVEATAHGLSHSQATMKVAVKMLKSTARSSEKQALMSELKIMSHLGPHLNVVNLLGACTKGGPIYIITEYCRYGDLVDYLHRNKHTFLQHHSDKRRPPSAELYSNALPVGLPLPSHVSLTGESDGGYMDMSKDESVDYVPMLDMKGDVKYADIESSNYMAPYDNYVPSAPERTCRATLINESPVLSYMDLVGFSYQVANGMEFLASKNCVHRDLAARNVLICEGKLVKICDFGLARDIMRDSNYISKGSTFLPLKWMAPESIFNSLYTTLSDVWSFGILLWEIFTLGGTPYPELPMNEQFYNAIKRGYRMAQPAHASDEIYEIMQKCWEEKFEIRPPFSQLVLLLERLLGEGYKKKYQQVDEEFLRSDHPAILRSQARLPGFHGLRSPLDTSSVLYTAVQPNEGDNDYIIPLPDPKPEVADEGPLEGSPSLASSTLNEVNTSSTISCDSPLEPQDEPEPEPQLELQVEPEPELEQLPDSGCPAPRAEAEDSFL
Sequence of Platelet-derived growth factor receptor alpha (P16234 whole entry): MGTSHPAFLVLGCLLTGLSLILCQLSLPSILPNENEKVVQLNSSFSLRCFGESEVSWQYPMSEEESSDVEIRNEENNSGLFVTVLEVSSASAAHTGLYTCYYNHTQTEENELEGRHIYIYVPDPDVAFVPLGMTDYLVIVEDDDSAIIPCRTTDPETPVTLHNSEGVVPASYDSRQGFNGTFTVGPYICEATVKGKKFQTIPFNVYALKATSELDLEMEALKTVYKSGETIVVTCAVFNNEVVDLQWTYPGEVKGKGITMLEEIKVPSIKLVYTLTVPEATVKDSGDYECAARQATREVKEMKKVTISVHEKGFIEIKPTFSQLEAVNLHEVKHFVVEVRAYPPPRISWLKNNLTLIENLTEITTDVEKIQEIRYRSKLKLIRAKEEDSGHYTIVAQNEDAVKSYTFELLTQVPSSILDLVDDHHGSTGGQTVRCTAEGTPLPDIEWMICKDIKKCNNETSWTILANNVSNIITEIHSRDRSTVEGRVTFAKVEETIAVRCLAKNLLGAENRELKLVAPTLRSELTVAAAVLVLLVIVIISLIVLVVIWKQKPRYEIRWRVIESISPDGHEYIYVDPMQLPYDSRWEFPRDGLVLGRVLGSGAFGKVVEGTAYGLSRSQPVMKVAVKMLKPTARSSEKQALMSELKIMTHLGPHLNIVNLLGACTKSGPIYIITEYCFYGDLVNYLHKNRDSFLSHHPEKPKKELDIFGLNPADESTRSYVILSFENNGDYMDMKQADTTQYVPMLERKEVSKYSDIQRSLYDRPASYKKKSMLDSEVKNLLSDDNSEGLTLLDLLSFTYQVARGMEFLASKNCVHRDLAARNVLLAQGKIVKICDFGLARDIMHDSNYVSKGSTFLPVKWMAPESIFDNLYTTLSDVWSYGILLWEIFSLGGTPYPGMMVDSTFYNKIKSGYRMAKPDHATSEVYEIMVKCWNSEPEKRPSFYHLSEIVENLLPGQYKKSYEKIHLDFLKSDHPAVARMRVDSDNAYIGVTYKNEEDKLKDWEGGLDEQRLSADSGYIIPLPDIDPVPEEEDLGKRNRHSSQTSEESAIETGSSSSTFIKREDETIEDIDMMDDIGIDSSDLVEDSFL
Sequence of Mast/stem cell growth factor receptor Kit (P10721 whole entry): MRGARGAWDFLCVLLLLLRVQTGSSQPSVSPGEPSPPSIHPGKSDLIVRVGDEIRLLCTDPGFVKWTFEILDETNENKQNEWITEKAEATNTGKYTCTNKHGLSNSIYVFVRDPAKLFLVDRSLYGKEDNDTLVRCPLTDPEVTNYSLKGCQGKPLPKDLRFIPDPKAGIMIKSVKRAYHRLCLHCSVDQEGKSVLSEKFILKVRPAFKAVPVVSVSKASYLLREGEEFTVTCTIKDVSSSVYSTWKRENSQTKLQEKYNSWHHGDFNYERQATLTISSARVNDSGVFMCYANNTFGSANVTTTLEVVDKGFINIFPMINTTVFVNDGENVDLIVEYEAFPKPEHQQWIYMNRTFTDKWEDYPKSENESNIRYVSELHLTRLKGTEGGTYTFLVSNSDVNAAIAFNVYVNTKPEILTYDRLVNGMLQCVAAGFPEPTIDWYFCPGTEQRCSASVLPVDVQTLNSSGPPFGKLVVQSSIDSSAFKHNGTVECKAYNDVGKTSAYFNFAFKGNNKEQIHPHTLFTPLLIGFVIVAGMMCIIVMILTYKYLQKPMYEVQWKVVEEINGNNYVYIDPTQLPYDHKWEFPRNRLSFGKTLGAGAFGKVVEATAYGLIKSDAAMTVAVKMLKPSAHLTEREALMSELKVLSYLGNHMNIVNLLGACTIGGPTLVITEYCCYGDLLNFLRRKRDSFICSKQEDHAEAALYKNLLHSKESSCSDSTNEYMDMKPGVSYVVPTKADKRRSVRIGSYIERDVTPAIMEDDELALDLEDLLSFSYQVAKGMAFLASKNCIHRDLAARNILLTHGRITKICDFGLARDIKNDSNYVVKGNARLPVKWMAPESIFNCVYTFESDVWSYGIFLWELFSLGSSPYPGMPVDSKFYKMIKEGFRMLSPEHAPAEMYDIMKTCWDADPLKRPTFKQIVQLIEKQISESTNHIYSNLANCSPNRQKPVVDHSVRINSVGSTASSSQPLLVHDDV

Broadly, the GI50 is the concentration that inhibits growth by half. As a reminder, the Tmax is the time at which the peak concentration occurs. What is called IC50 is the point on the concentration scale where inhibition reaches its midpoint. A high value points to lower potency. With `CC(=O)Nc1cc(Oc2ccc(NC(=O)Cc3ccccc3C(F)(F)F)cc2)ncn1`, the GI50 is over 10000 nM in the data set on BaF3 [1], 343 nM with MOLM-14 [8], over 10000 nM in data set [9] and 7 nM in the data set with BaF3 [10]. The outcome in the data set with MOLM-14 [2], with MV4-11 [4] and with MOLM-13 [16] was Active. Besides, the inhibition entry (in data set [3]; in data set [11]; in the data set on MOLM-14 [13]) was “Dose-Dependent Effect” throughout. In the data set with MV4-11 [5], the inhibition in vivo at 100 mg/kg/day stood at 80%. Moreover, the Tmax in data set [6] is 1.2 min. Further, the results for the IC50 in [7], in data set [12] and in data set [14] were 681 nM, 207 nM and 83.8 nM, respectively. Also, the Activity result in the data set on MOLM-13 [15] and in the data set on MOLM-14 [17] was “Dose-Dependent Effect” throughout.

(Values after ChEMBL document CHEMBL5260841, “Discovery of N-(4-(6-Acetamidopyrimidin-4-yloxy)phenyl)-2-(2-(trifluoromethyl)phenyl)acetamide (CHMFL-FLT3-335) as a Potent FMS-like Tyrosine Kinase 3 Internal Tandem Duplication (FLT3-ITD) Mutant Selective Inhibitor for Acute Myeloid Leukemia” (J Med Chem, 2019).)
